Columns and labels:
Assay type in all cases: ADME, organism-based
Lung [1] = assay: Biodistribution in ICR mouse lung at 1 uCi, iv after 60 mins postinjection; conditions: in vivo, 1 h
Method in brief: (§1)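 Female ICR mice (18–22 g, n = 5) received HPLC-purified radiotracer by tail vein (0.1 mL). They were killed by cervical fracture at the stated times. Blood and organs were removed, weighed and gamma-counted. Uptake expressed as percent injected dose per gram of tissue (%ID/g), given as mean with SD.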

Lung [2] = assay: Biodistribution in ICR mouse lung at 1 uCi, iv after 120 mins postinjection; conditions: in vivo, 2 h; method in brief: as §1
Lung [3] = assay: Biodistribution in ICR mouse lung at 1 uCi, iv after 240 mins postinjection; conditions: in vivo, 4 h; method in brief: as §1
Kidney [4] = assay: Biodistribution in ICR mouse kidney at 1 uCi, iv after 15 mins postinjection; conditions: in vivo, 0.25 h; method in brief: as §1
Kidney [5] = assay: Biodistribution in ICR mouse kidney at 1 uCi, iv after 30 mins postinjection; conditions: in vivo, 0.5 h; method in brief: as §1
Kidney [6] = assay: Biodistribution in ICR mouse kidney at 1 uCi, iv after 60 mins postinjection; conditions: in vivo, 1 h; method in brief: as §1
Kidney [7] = assay: Biodistribution in ICR mouse kidney at 1 uCi, iv after 120 mins postinjection; conditions: in vivo, 2 h; method in brief: as §1
Kidney [8] = assay: Biodistribution in ICR mouse kidney at 1 uCi, iv after 240 mins postinjection; conditions: in vivo, 4 h; method in brief: as §1
Thyroid gland [9] = assay: Biodistribution in ICR mouse thyroid at 1 uCi, iv after 15 mins postinjection; conditions: in vivo, 0.25 h
Method in brief: (§2)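 Female ICR mice (18–22 g, n = 5) received HPLC-purified radioiodinated tracer by tail vein (0.1 mL, 1 µCi). They were killed by cervical fracture at 15, 30, 60, 120 or 240 min post-injection. Blood and organs were removed, weighed and gamma-counted. Uptake is expressed as %ID/g, mean ± SD, n = 4–5.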

Thyroid gland [10] = assay: Biodistribution in ICR mouse thyroid at 1 uCi, iv after 30 mins postinjection; conditions: in vivo, 0.5 h; method in brief: as §2
Thyroid gland [11] = assay: Biodistribution in ICR mouse thyroid at 1 uCi, iv after 60 mins postinjection; conditions: in vivo, 1 h; method in brief: as §2
Thyroid gland [12] = assay: Biodistribution in ICR mouse thyroid at 1 uCi, iv after 120 mins postinjection; conditions: in vivo, 2 h; method in brief: as §2
Thyroid gland [13] = assay: Biodistribution in ICR mouse thyroid at 1 uCi, iv after 240 mins postinjection; conditions: in vivo, 4 h; method in brief: as §2
Stomach [14] = assay: Biodistribution in ICR mouse stomach at 1 uCi, iv measured per organ after 15 mins postinjection; conditions: in vivo, 0.25 h
Stomach [15] = assay: Biodistribution in ICR mouse stomach at 1 uCi, iv measured per organ after 30 mins postinjection; conditions: in vivo, 0.5 h
Stomach [16] = assay: Biodistribution in ICR mouse stomach at 1 uCi, iv measured per organ after 60 mins postinjection; conditions: in vivo, 1 h; method in brief: as §2
Stomach [17] = assay: Biodistribution in ICR mouse stomach at 1 uCi, iv measured per organ after 120 mins postinjection; conditions: in vivo, 2 h
Stomach [18] = assay: Biodistribution in ICR mouse stomach at 1 uCi, iv measured per organ after 240 mins postinjection; conditions: in vivo, 4 h
Muscle tissue [19] = assay: Biodistribution in ICR mouse muscle at 1 uCi, iv after 15 mins postinjection; conditions: in vivo, 0.25 h; method in brief: as §1
Muscle tissue [20] = assay: Biodistribution in ICR mouse muscle at 1 uCi, iv after 30 mins postinjection; conditions: in vivo, 0.5 h; method in brief: as §1
Muscle tissue [21] = assay: Biodistribution in ICR mouse muscle at 1 uCi, iv after 60 mins postinjection; conditions: in vivo, 1 h; method in brief: as §1
Muscle tissue [22] = assay: Biodistribution in ICR mouse muscle at 1 uCi, iv after 120 mins postinjection; conditions: in vivo, 2 h; method in brief: as §1
Muscle tissue [23] = assay: Biodistribution in ICR mouse muscle at 1 uCi, iv after 240 mins postinjection; conditions: in vivo, 4 h; method in brief: as §1
Mus musculus [24] = assay: Biodistribution in ICR mouse small intestine at 1 uCi, iv after 15 mins postinjection; conditions: in vivo, 0.25 h; method in brief: as §1
Mus musculus [25] = assay: Biodistribution in ICR mouse small intestine at 1 uCi, iv after 30 mins postinjection; conditions: in vivo, 0.5 h; method in brief: as §1
Mus musculus [26] = assay: Biodistribution in ICR mouse small intestine at 1 uCi, iv after 60 mins postinjection; conditions: in vivo, 1 h; method in brief: as §1
Mus musculus [27] = assay: Biodistribution in ICR mouse small intestine at 1 uCi, iv after 120 mins postinjection; conditions: in vivo, 2 h; method in brief: as §1
Mus musculus [28] = assay: Biodistribution in ICR mouse small intestine at 1 uCi, iv after 240 mins postinjection; conditions: in vivo, 4 h; method in brief: as §1

[125I]c1ccc(CN2CCN(Cc3ccc4c(c3)OCO4)CC2)cc1
Drug uptake (Lung [1]): 6.29 % ID/g | Drug uptake (Lung [2]): 4.91 % ID/g | Drug uptake (Lung [3]): 2.69 % ID/g | Drug uptake (Kidney [4]): 12.72 % ID/g | Drug uptake (Kidney [5]): 9.65 % ID/g | Drug uptake (Kidney [6]): 8.73 % ID/g | Drug uptake (Kidney [7]): 7.82 % ID/g | Drug uptake (Kidney [8]): 6.89 % ID/g | Drug uptake (Thyroid gland [9]): 6.55 % ID/g | Drug uptake (Thyroid gland [10]): 2.3 % ID/g | Drug uptake (Thyroid gland [11]): 1.53 % ID/g | Drug uptake (Thyroid gland [12]): 1.4 % ID/g | Drug uptake (Thyroid gland [13]): 1.22 % ID/g | Drug uptake (Stomach [14]): 2.32 %ID | Drug uptake (Stomach [15]): 2.12 %ID | Drug uptake (Stomach [16]): 1.78 %ID | Drug uptake (Stomach [17]): 2.54 %ID | Drug uptake (Stomach [18]): 1.68 %ID | Drug uptake (Muscle tissue [19]): 2.35 % ID/g | Drug uptake (Muscle tissue [20]): 1.78 % ID/g | Drug uptake (Muscle tissue [21]): 1.5 % ID/g | Drug uptake (Muscle tissue [22]): 1.06 % ID/g | Drug uptake (Muscle tissue [23]): 0.72 % ID/g | Drug uptake (Mus musculus [24]): 5.77 % ID/g | Drug uptake (Mus musculus [25]): 10.21 % ID/g | Drug uptake (Mus musculus [26]): 7.45 % ID/g | Drug uptake (Mus musculus [27]): 10.73 % ID/g | Drug uptake (Mus musculus [28]): 10.95 % ID/g

Source: ChEMBL document CHEMBL1772977, “Synthesis and biological evaluation of novel 4-benzylpiperazine ligands for sigma-1 receptor imaging” (Bioorg Med Chem, 2011)
